Laboratory results from ChEMBL document CHEMBL1129305, “Drug delivery systems. 2. Camptothecin 20-O-poly(ethylene glycol) ester transport forms” (J Med Chem, 1996).

Key:
Mus musculus [1] = test: Ratio between mean time to death of treated versus control (survivors at 40 days) at a dose of 16 mg/kg of camptothecin, mice dosed days 1-5; format: functional
Method in brief: (§1)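 Mice bearing P388 leukemia dosed ip on days 1–5 to a total of 16 mg/kg camptothecin equivalents, given as aqueous solution or lipid suspension. Groups were 10–20 mice against untreated controls, with survivors counted at 40 days. Read-outs were mean time to death, T/C and ILS = (T/C−1)×100, compared by Student t test assuming equal variances.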

[2] = Half life in PBS buffer (pH 5.6) at 37 degree C; format: ADME
Method in brief: (§2)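 Hydrolysis run at 37 °C in PBS, pH 5.6 or pH 7.4 as stated in the line. Half-life is the time for loss of the ester. Runs done in duplicate, with SD ±10%.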

[3] = Half life in PBS buffer (pH 7.4) at 37 degree C; format: ADME; method in brief: as §2
Mus musculus [4] = test: Mean time to death at a dose of 16 mg/kg of camptothecin, mice dosed days 1-5; format: ADME, organism-based; design: dose 16 mg/kg; conditions: in vivo; method in brief: as §1
[5] = Half life in rat plasma at 37 degree C; format: ADME, organism-based
Method in brief: (§3)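 Ester incubated at 37 °C in rat or human plasma. Half-life recorded as disappearance of the transport form, with release of parent drug also followed over time. Runs done in duplicate, with SD ±10%.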

[6] = Half life in human plasma at 37 degree C; format: ADME, organism-based; method in brief: as §3
Mus musculus [7] = test: Percentage of increased life expectancies (ILS) of mice at a dose of 16 mg/kg camptothecin; ILS = (T/C-1) X 100; format: functional; method in brief: as §1
[8] = Half life in PBS buffer (pH 7.4) at 37 degree C (DMSO employed as cosolvent); format: ADME; conditions: PBS buffer with DMSO as cosolvent
Method in brief: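 Hydrolysis run at 37 °C in PBS pH 7.4 with DMSO as cosolvent. Half-life recorded in duplicate, with SD ±10%.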

Compound | T/C (Mus musculus [1]) | half-life [2] [h] | half-life [3] [h] | Mean time to death (Mus musculus [4]) [days] | half-life [5] [h] | half-life [6] [h] | ILS at 16 mg/kg (Mus musculus [7]) [%] | half-life [8] [h]
CC[C@@]1(OC(=O)CN)C(=O)OCc2c1cc1n(c2=O)Cc2cc3ccccc3nc2-1.O=C(O)C(F)(F)F | 1.64 | 16 | 3.5 | 21.7 | 0.5 | 0.25 | 64 | –
CC[C@@]1(OC(C)=O)C(=O)OCc2c1cc1n(c2=O)Cc2cc3ccccc3nc2-1 | – | – | – | – | – | – | – | > 72
CC[C@@]1(O)C(=O)OCc2c1cc1n(c2=O)Cc2cc3ccccc3nc2-1 [CAMPTOTHECIN] | 2.93 | – | – | 38.7 | – | – | 193 | –
